# High-throughput results as filed in PubChem BioAssay.
# MT stabilizer = microtubule stabilizers in HeLa cells; HeLa tubulin immunostaining HCS, 24 h; share of cells brighter than vehicle mean+2SD; % tubulin-high responders, % at 10 µM; 0.83% of 200,000 active;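 active means plate Z-score above 3 for both tubulin-high and condensed-nucleus cell shares, with cell loss under 80%, at 10 µM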;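 further: anti alpha tubulin signal scored within the nucleus-defined area of each cell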
# Dynein transport = blocks dynein driven cargo transport along microtubules; 3617.4 mouse cells, GR-EGFP nuclear translocation imaging; test concentration mostly 20 µM; stimulated with dexamethasone, 1 µM; hits give low values; z-score, hits read low; 0.47% of 220,000 active;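 active means plate z-score of nuclear minus cytoplasmic receptor signal below a set negative limit, without overly bright fluorescence or cell loss, cut at about -3.5 in these data, passing the limit was not always enough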;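 further: z-score of nuclear minus cytoplasmic ring GR-EGFP intensity difference per well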
#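 medium = tetracycline-free induction medium containing charcoal-stripped FBS | probe or stimulus = dexamethasone, 1.0 µM final | timing = 48 h induction, then 1 h compound, then 30 min agonist, 37 °C | detection = automated 10x imaging of fixed Hoechst-stained cells | read-out basis = nuclear versus cytoplasmic GR-EGFP signal, averaged per well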
# bCat nuc transl = alters nuclear translocation of beta-catenin in HeLa cells; immunofluorescence imaging; 0.3% of 190,000 active; AID 1665; nuclear translocation activity, % at 5 µM;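 active means nuclear translocation activity above 50% at 5 µM, with a well cell count of 50 or more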;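 further: per-cell ratio of nuclear to cytoplasmic median beta-catenin stain intensity; plate controls were DMSO negative control for no effect and GSK-3 inhibitor IX positive control for full effect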
#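 Test system: human HeLa cells, native beta-catenin. Compound dosing: 5 µM primary single dose, 0.1% DMSO, 0.02–20 µM confirmation series. Incubation: compound exposure 24 h at 37°C. Detection: beta-catenin immunostaining with DAPI counterstain, 20x imaging, 6 fields/well. Read-out basis: Nuclear/cytoplasmic beta-catenin signal ratio, % activation.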
# Ins promoter up = MIN6 insulin promoter up-regulation; MIN6 insulin promoter-GFP reporter, high-content imaging; hits give high values; z-score at 5 µM; 0.3% of 190,000 active;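 active means z-score above 3 at 5 µM with at least 500 cells counted in the well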
# Autophagy HCS = autophagy modulation, high-content screen. MEF GFP-LC3 puncta imaging; test concentration mostly 10 µM. calls only at 10 µM (by protocol). 0.98% of 190,000 active. AID 463193;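 active means percentage of spot-positive cells more than 3 SD above its plate mean, without a fluorescence outlier flag or 80% toxicity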;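 further: spot-positive cell cutoff set from DMSO-treated cells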
# An asterisk follows results filed as active; i = inactive; / = no result shown; + = active, no number. Rows were chosen to be rich in hits. Some 2.3% of all compounds tested hit in one or more screens of this group.
SMILES,MT stabilizer,Dynein transport,bCat nuc transl,Ins promoter up,Autophagy HCS
Cc1cc(C)cc(N=c2c([N+](=O)[O-])nn(-c3cccc(Cl)c3)n2O)c1,3.1,-0.26,/,-1.2,+
CC(C)Cn1c(N)c(C(=O)CSc2nc3ccccc3c(=O)n2CCCN2CCOCC2)c(=O)n(C)c1=O,2.9,1.41,-1.0,-1.16,+
COCCOC(=O)c1[nH]c2c(c1C)C(=O)CC(c1ccco1)C2 (centres undefined),9.8,1.16,66.3*,-0.72,i
O=C(Nc1cccc(Cl)c1N1CCCC1)c1ccc([N+](=O)[O-])o1,2.5,1.08,6.9,-0.37,i
O=C(C(=C1NCCN1)n1cncn1)c1ccccc1,2.1,-0.559,/,-0.19,+
COC(=O)c1sc2ccccc2c1-n1cccc1C(=O)C(=O)Nc1ccc(Cl)cc1,40.4*,-0.397,/,/,i
O=[N+]([O-])c1ccc(N/N=C\c2ccccc2OCc2ccccc2)cc1,4.6,-0.0389,-4.0,2.36,+
O=C(O)c1ccccc1CSc1nc2ccccc2n1Cc1ccccc1C(=O)O,2.1,-0.272,-0.6,-0.34,i
COc1cccc(/C=N/n2c(SC)nnc2-c2ccccc2)c1O,27.2,-0.402,90.3*,-0.02,i
C=CCOc1cccc(C(=O)N2CCCC(CNS(=O)(=O)c3cccs3)C2)c1 (centres undefined),3.2,1.99,-0.5,0.06,i
Clc1ccc(-c2nnc(COc3ncnc4ccccc34)o2)cc1,1.5,-0.273,-1.7,1.1,i
N=c1c2c(-c3ccccc3)c(-c3ccccc3)n(Cc3ccccc3)c2ncn1CCO,2.7,1.76,-1.4,0.26,+
CCC(=O)N1CCC2(CC1)Oc1ccc(Cl)cc1C(=O)C21CC(c2ccc(Cl)cc2)=NO1 (centres undefined),/,0.834,1.5,0.44,/
CCCCOC(=O)c1[nH]c2c(c1C)C(=O)CC(c1cc(OC)c(OC)c(OC)c1)C2 (centres undefined),5.8,0.395,-0.8,-2.12,i
NNc1nc2c(-c3ccc(Cl)cc3)nnn2c2ccccc12,8.0,1.23,-0.7,2.27,+
COc1ccccc1Nc1cc(N2CCOCC2)c2nonc2c1[N+](=O)[O-],16.4*,-0.452,-1.1,-2.04,i
CN(c1ccccc1)P(=O)(N(C)c1ccccc1)N(C)c1ccccc1,2.4,1.36,-0.6,-1.16,i
COC(=O)C(C)NC(=S)N1CCN(c2c(F)cc3c(=O)c(C(=O)O)cn(C4CC4)c3c2OC)CC1C (centres undefined),/,0.541,0.6,0.21,/
CC(C)(C)C(=O)c1sc2nc(-c3cccs3)cc(C(F)(F)F)c2c1N,11.6,-3.9,-4.6,/,+
N#C/C(=C\C1=C(N2CCOCC2)C(=C\c2ccc(Cl)cc2)/CC1)C(=O)Nc1ccccc1F,16.7,1.46,38.8,3.27*,+
Clc1ccc(-c2csc(=Nc3cccnc3)n2CCCn2ccnc2)cc1Cl,2.9,0.603,-2.8,0.28,+
CCc1oc(C(=O)OC)cc1CSC(=N)N,/,0.967,-0.3,-0.05,/
COc1ccc(OC)c(-c2c(C#N)c(N)nc3c2c(=O)nc2sccn23)c1,3.2,-0.482,0.4,-0.14,+
Cc1nc2ccccn2c1-c1csc(Nc2cccc(O)c2)n1,15.9,-0.237,75.4*,-0.93,i
Cc1ccc(NC(=O)c2ccc([N+](=O)[O-])o2)cc1S(=O)(=O)N1CCOCC1,18.3,-1.78,11.2,-1.28,i
SMILES,MT stabilizer,Dynein transport,bCat nuc transl,Ins promoter up,Autophagy HCS
O=C1C(c2ccnc3ccccc23)=C(O)c2ccccc21,4.1,0.398,-1.1,-0.95,+
COC(=O)c1cc(OC)c(OC)cc1NC(=O)c1ccccc1C,5.7,-1.07,-3.0,-1.85,i
CCC(C)NC(=O)CNC(=S)N(Cc1ccccc1F)C1CCCCC1 (centres undefined),3.8,-0.361,-5.1,/,i
COc1cccc(OC)c1OCCCCN1CCC(Cc2ccccc2)CC1,0.9,1.13,-3.2,-0.86,i
Cc1cc(C(=O)NCCCN2CCN(c3cc(Cl)ccc3C)CC2)n(-c2ccccc2)n1,1.4,-0.757,2.3,-1.06,i
CC(C)Cn1c(N)c(C(=O)CSc2nc3ccccc3n2C)c(=O)n(C)c1=O,1.8,-0.26,0.6,-0.08,i
CC1=NNC(=O)/C1=C\c1cn(-c2ccccc2)nc1-c1ccc(Cl)cc1,79.2,0.445,1.0,0.35,+
CN1CCN(C(=O)c2cc3sc4ccccc4c3s2)CC1,/,-0.105,1.2,0.04,/
